T cell modulator = T cell immune modulation candidate; 2C CD8+ T cell-vesicle binding, flow cytometry; stronger effect = lower value; response (vesicle binding), % at 7 µM; 330,000 compounds, 0.068% hits; AID 2052;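 active means response, share of CD8 T cells binding vesicles, and their 90th percentile fluorescence all below set limits, cut at about 80% in these data, passing the limit was not always enough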;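 further: values below 100% mean blocked vesicle binding to the CD8+ T cells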
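Also added: QL9-peptide-loaded Drosophila micro-vesicles bearing Ld, ICAM-1 and B7-1; Test system: purified 2C TCR transgenic mouse naive CD8+ T cells; Measured by: cytometric PE anti-B7-1 and Alexa647 anti-CD8 signals after 1% paraformaldehyde fixation; Timing: binding step 1.5 h, 37 °C, antibody labelling 20 min, ice.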
MEKK3 PB1 HTS = MEKK3-MEK5 PB1 interaction, increase or decrease; 290,000 compounds, 1.4% hits; binding response (% of control), % at 10 µM; bead-based flow cytometry, Alexa488-MEK5 binding to MEKK3; actives lie on both sides; 0 = blocked by unlabeled MEK5, 100 = vehicle;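 active means binding response more than 3 SD above or below the average of its plate-row segment, actives on both sides; inconclusive means wells at one plate position flagged as instrument error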;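 further: Alexa488 bead fluorescence after subtracting the streptavidin-only scavenger bead signal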
MEKK2mut PB1 HTS = signal of MEK5 binding to mutant human MEKK2 PB1 domain; bead flow cytometry, Alexa488-MEK5 binding to MEKK2 mutant; percent response, % at 10 µM; 290,000 compounds, 0.35% hits; AID 1530; in the data active means percent response above about 24%, passing the limit was not always enough
Rce1 inhib = yeast Ras-converting enzyme inhibition. Q03530. yeast membranes, quenched prenylated peptide cleavage fluorescence. calls only. 290,000 compounds, 0.27% hits;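 active means fall in fluorescence gain of 50% or more versus controls, with final raw signal at or below 3038400; inconclusive means same 50% fall but final raw signal above 3038400; inactive means fall in fluorescence gain under 50%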;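 further: plate controls were neutral control wells for no effect and wells lacking membranes for full effect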
Target sequence (Q03530 whole entry, looked up): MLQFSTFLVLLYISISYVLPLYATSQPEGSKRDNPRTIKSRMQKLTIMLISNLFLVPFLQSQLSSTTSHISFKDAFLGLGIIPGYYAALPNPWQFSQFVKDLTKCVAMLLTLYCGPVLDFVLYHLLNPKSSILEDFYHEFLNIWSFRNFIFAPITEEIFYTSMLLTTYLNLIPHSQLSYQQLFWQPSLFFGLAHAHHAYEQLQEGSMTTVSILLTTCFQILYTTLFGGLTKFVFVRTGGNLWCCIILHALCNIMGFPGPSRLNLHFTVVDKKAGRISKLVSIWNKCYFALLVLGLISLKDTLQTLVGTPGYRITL
UCH37 DUB inh = blocks the human deubiquitinase UCH37. purified proteasome/UCH37, Ub-AMC cleavage fluorescence. 330,000 compounds, 0.33% hits. inhibition, % (no concentration beside the values). Q9Y5K5;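 active means mean inhibition over replicate wells above about 20%, limit read from the data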;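 further: 0% = compound-free wells with enzyme and 100% = wells lacking proteasome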
Target sequence (Q9Y5K5 whole entry, looked up): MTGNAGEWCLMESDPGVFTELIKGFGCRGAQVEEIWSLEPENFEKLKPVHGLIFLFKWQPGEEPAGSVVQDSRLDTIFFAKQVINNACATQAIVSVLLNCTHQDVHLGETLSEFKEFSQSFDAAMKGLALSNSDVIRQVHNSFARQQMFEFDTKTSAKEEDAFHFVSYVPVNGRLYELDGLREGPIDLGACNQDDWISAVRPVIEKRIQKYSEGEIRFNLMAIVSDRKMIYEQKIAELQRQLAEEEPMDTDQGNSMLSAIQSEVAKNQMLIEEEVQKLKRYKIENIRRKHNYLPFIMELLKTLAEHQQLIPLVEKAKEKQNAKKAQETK
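Material: Human UCH37 enzyme supplied as purified proteasome complex | Schedule: 30 min preincubation with enzyme, 25 min cleavage at room temperature | Detection: AMC fluorescence 355/460 nm | Measure: % inhibition of Ub-AMC cleavage fluorescence | Controls: Wells without proteasome as full block, compound-free enzyme plus substrate as uninhibited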
MEKK2 WT-MEK5 = raises or lowers MEK5 binding to wildtype human MEKK2 PB1 domain. Q9Y2U5. bead flow cytometry, Alexa488-MEK5 binding to MEKK2 WT; actives lie on both sides. binding response (% of control), % at 10 µM. 290,000 compounds, 1.1% hits. AID 1531; in the data active means binding response below about 67% or above about 130%; inconclusive means no clear call, values can overlap the other calls; inactive means in between
MEKK2wt confirm = raises or lowers MEK5 binding to wildtype human MEKK2, retest; shares compounds with MEKK3 PB1 HTS; bead flow cytometry, Alexa488-MEK5 binding to MEKK2 WT; actives lie on both sides; binding response (% of control), % at 10 µM; 5,900 compounds, 2.4% hits; AID 1892; in the data active means binding response below about 16% or above about 210%; inactive means in between
MEKK2mut confirm = signal of MEK5 binding to mutant human MEKK2, retest; shares compounds with MEKK3 PB1 HTS; bead flow cytometry, Alexa488-MEK5 binding to MEKK2 mutant; percent response, % at 10 µM; 5,900 compounds, 2% hits; in the data active means percent response mostly above about 71%, no sharp cut-off; inactive means mostly below about 38%;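 further: higher means compound restores mutant binding toward wildtype level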
MEKK3-MEK5 inh = confirmation of inhibitors of MEK5 binding to human MEKK3; binding response (% of control), % at 10 µM; AID 1894; 5,900 compounds, 1.8% hits; shares compounds with MEKK3 PB1 HTS; bead flow cytometry, Alexa488-MEK5 binding to MEKK3; stronger effect = lower value;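 active means binding response below 72% of control, or above a set upper limit, though filed actives all read lower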;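 further: 100% = DMSO only wells and 0% = binding blocked by excess unlabeled MEK5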
Numbers without * were called inactive; i = inactive; ? = inconclusive; · = no result given; [ ] = dose if it differs, or a comment. Hits are enriched below; roughly 2.5% of the tested compounds scored in any of these assays.

SMILES | T cell modulator | MEKK3 PB1 HTS | MEKK2mut PB1 HTS | Rce1 inhib | UCH37 DUB inh | MEKK2 WT-MEK5 | MEKK2wt confirm | MEKK2mut confirm | MEKK3-MEK5 inh
CC(C)C(OC(=O)C1=Cc2ccccc2OC1)C(=O)NC1CCCC1 (stereo not given) | 309 | 131* | 3 | i | -8 | 109 | 83 | -8 | 96
CCOC(=O)CNC(=O)Nc1nnc(-c2ccc(OCC)cc2)o1 | i | 48*[inhibitor] | -11 | i | -3 | 56 | 97 | -1 | 100
COC(=O)c1[nH]c2cc(OC)ccc2c1NC(=O)CCN1CCSCC1 | 348 | 124* | 7 | i | -2 | 125 | 98 | 2 | 100
Cc1[nH]c2ccccc2c1N=Nc1cccc(C(=O)O)c1 | 505 | 68*[inhibitor] | 1 | i | 16 | 95 | 107 | 4 | 106
O=C(CCCCCn1c(=S)[nH]c2ccc(N3CCOCC3)cc2c1=O)NC1CCN(Cc2ccccc2)CC1 | 280 | 98 | 2 | i | -40 | 112 | · | · | ·
CCCC(=O)N1N=C(c2ccccc2)CC1c1cn(C)c2ccccc12 (stereo not given) | 264 | 134* | 3 | i | 3 | 107 | 100 | -4 | 100
CNC(=O)COC(=O)/C=C/c1cn(-c2ccccc2)nc1-c1ccc2c(c1)OCCO2 | 386 | 107 | -3 | i | -1 | 105 | · | · | ·
COc1cccc(C=NNC(N)=S)c1OCc1cccc(Cl)c1 | · | · | · | · | -2 | · | · | · | ·
CC(C)C(C(=O)Nc1ccc(S(N)(=O)=O)cc1)N1C(=O)c2ccccc2C1=O (stereo not given) | 349 | 56*[inhibitor] | -10 | i | 4 | 70 | 96 | -4 | 101
Cn1cc(/C=C/c2cc[n+](C)cc2)c2cc(Cl)ccc21 | 288 | 101 | 1 | i | 15 | 118 | · | · | ·
COc1cc(C)ccc1OCCOCCOc1ccccc1Br | 317 | · | · | i | -2 | · | · | · | ·
CCCNC(=O)c1ccc2nc(-c3ccccc3)c(-c3ccccc3)nc2c1 | 242 | 106 | 8 | i | -61 | 104 | · | · | ·
Cn1c(OCc2cccnc2)nc2c1c(=O)n(Cc1ccc(F)cc1)c(=O)n2C | 103 | 71*[inhibitor] | -30 | i | 2 | 78 | 99 | -2 | 104
COc1cc(C=NNC(=S)Nc2cccc(S(=O)(=O)N(C)C)c2)cc(OC)c1O | · | · | · | · | 5 | · | · | · | ·
N#CCCN(C(=O)COC(=O)c1ccc2c(=O)n3c(nc2c1)CCC3)c1ccccc1 | 350 | 102 | -5 | i | -12 | 102 | · | · | ·
CCOC(=O)c1sc2ccccc2c1NC(=O)c1coc2ccccc2c1=O | 90 | 139* | -1 | i | 1 | 96 | 101 | -1 | 102
CSc1nnc(-c2ccco2)n1-c1ccccc1 | 326 | 123* | 12 | i | 5 | 124 | 109 | 5 | 105
COc1ccc(CC(=O)N2CCCC(CNC(=O)c3ccccc3Cl)C2)cc1 (stereo not given) | 254 | 47*[inhibitor] | -35 | i | 2 | 54 | 106 | 9 | 107
COc1cc(C=NNC(N)=S)ccc1OC(=O)c1ccc(C)cc1 | · | · | · | · | 5 | · | · | · | ·
OC1(c2cccc(C(F)(F)F)c2)CCN(CCN2CCCCC2)CC1 | 135 | 109 | 16 | i | 3 | 140* | 137 | 31 | 106
CCCCNC(=S)N(C)N=Cc1ccc(OCC(=O)Nc2c(C)cc(C)cc2C)c(OC)c1 | · | · | · | · | 3 | · | · | · | ·
O=C(C1=C[C@H](c2ccc(C(F)(F)F)cc2)C[C@H](OCCCCO)O1)N1CCOCC1 | 212 | 82*[inhibitor] | -3 | i | 1 | 100 | 99 | -3 | 98
CN(C)CCCN(C(=O)c1ccc(S(=O)(=O)N2CCCC2)cc1)c1nc2c(F)cc(F)cc2s1 | 464 | · | · | i | -1 | · | · | · | ·
CC(C)OP(=O)(c1ccccc1)c1ccccc1 | 122 | 153* | 0 | i | 2 | 109 | 115 | 8 | 105
O=C(Nc1ccc(Cl)cn1)c1ccc(COc2ccccc2Br)o1 | 501 | 49*[inhibitor] | -18 | i | 1 | 50 | 107 | 14 | 110
SMILES | T cell modulator | MEKK3 PB1 HTS | MEKK2mut PB1 HTS | Rce1 inhib | UCH37 DUB inh | MEKK2 WT-MEK5 | MEKK2wt confirm | MEKK2mut confirm | MEKK3-MEK5 inh
O=C(NC(CO)(CO)CO)c1coc(=O)c(Br)c1 | 231 | 98 | -3 | i | 7 | 95 | · | · | ·
CCC12CN3CCN(CC(C3)C1=NNC(=O)Nc1ccccc1)C2 | · | · | · | · | 1 | · | · | · | ·
Cc1nc2ccccn2c1C(=O)N=Nc1c(O)[nH]c2ccccc12 | 179 | 139* | 2 | i | 0 | 106 | 102 | 1 | 103
O=C(CSc1ccc(-c2ccccn2)nn1)c1ccc(F)cc1 | 633 | 117 | -1 | i | -1 | 107 | · | · | ·
CCOC(=O)C1CCN(C(=O)c2ccc3c(=O)n4c(nc3c2)CCCCC4)CC1 | 331 | · | · | i | 1 | · | · | · | ·
CC(=NNC(=S)Nc1ccccc1C)C1Cc2ccccc2C(=O)O1 (stereo not given) | · | · | · | · | 3 | · | · | · | ·
COc1ccc(C(=NO)c2ncc(C(F)(F)F)cc2Cl)cc1 | · | · | · | · | 2 | · | · | · | ·
CC1CCCC(=NNc2nc3ccccc3s2)C1 (stereo not given) | · | · | · | · | -2 | · | · | · | ·
CN(C)c1ccc(/C=C(\NC(=O)c2ccccc2)C(=O)NN=Cc2ccc(C(=O)O)cc2)cc1 | · | · | · | · | 20 | · | · | · | ·
COc1ccc(CCNCC(O)Cn2c3ccccc3c3ccccc32)cc1OC (stereo not given) | 243 | 106 | 23 | i | 5 | 159* | 165 | 36 | 111
CC(C)c1ccc(C2N3CC4([N+](=O)[O-])CN2CC([N+](=O)[O-])(C3)C4(C)C)cc1 (stereo not given) | 231 | 71*[inhibitor] | -1 | i | 3 | 95 | 95 | -8 | 96
NC(Cc1nc(-c2ccc(F)cc2)cs1)=NO | · | · | · | · | 2 | · | · | · | ·
CN1CCN(C(=O)N2c3ccccc3C=Cc3ccccc32)CC1 | 216 | 0.0*[inhibitor] | -26 | i | 0 | 0.0*[inhibitor] | 107 | 4 | 103
Cc1ccc(OCC(=O)NN=Cc2ccc(C)o2)c([N+](=O)[O-])c1 | · | · | · | · | 5 | · | · | · | ·
COc1ccc(NC(=S)N2c3ccccc3CC2C)cc1OC (stereo not given) | 216 | 74*[inhibitor] | -5 | i | 7 | 85 | 100 | -1 | 102
CC(=O)Nc1c(C(=O)N2CCCCCC2)cnn1-c1ccccc1 | 94 | 81*[inhibitor] | -11 | i | 2 | 86 | 105 | -5 | 102
O=C(O)C1CC(=O)N(c2ccc(OCc3ccc(Br)cc3)cc2)C1 (stereo not given) | 522 | 104 | 4 | i | · | 105 | · | · | ·
